Laboratory results as given in ChEMBL document CHEMBL4602726, “Discovery of the First Vitamin K Analogue as a Potential Treatment of Pharmacoresistant Seizures” (J Med Chem, 2020).

What was measured:
Mus musculus = test: Anti-seizure activity in CF1 mouse assessed as attenuation of psychomotor seizures at stimulus intensities of 32 mA at 400 mg/kg, ip measured at 0.25 to 4 hrs by 6 Hz limbic seizure test relative to control; type: functional
Method in brief: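 Male CF-1 mice, n=8 per dose. 6 Hz, 3 s corneal stimulation at 32 or 44 mA. Compound given ip in miglyol840/DMSO (95%/5%). Time of peak effect found by testing at 0.25–4 h; dose-response run at that time. Protected if no stun, jaw/forelimb clonus, vibrissae twitching or Straub tail for ≥1 s. ED50 by Probit analysis.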

[1] = Toxicity in CF1 mouse assessed as induction of motor impairment during acute (1 hr) observation period up to 800 mg/kg by rotarod assay; type: organism-based; settings: in vivo
Method in brief: (§1)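 Rotarod at 6 rpm on the same animals immediately before 6 Hz stimulation, 1 h after ip dosing. A mouse falling three times within one minute was scored impaired.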

[2] = Toxicity in CF1 mouse assessed as induction of lethargy; settings: in vivo
[3] = Toxicity in CF1 mouse assessed as induction of motor/sedative effects at 400 mg/kg, ip; type: organism-based; settings: in vivo; method in brief: as §1
[4] = Drug level in CD1 mouse brain at 400 mg/kg, ip after 1 hr by LC-MS/MS analysis; type: ADME, organism-based; settings: read-out: Drug uptake
Method in brief: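 Male mice fasted overnight and given ip dose in 95% Miglyol 840/5% DMSO. Plasma precipitated 3:1 with acetonitrile plus internal standard. Brain homogenized 3:1 in PBS, then acetonitrile extraction. LC-MS/MS in MRM mode, standard curve 1 ng/mL–10 μg/mL. Ratio = mean tissue (ng/g) over mean plasma (ng/mL) concentration.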

CC(C)CCNC1=CC(=O)c2ccccc2C1=O
Activity (Mus musculus): 100% | Activity [1]: Non-Toxic | Activity [2]: Toxic | Activity [3]: Non-Toxic | concentration at 1 h [4]: 3940 ng/g
